Reference: ChEMBL document CHEMBL5042485 (J Med Chem, 2022)
Activity calls are given as the source filed them. No cut-off for these calls is given here.

Key:
[1] = Apparent permeability across apical to basolateral side in MDCK cells; assay type: ADME, cell-based, Canis lupus familiaris; conditions: dog
[2] = Oral bioavailability in CD-1 mouse 5 mg/kg measured upto 24 hrs by LC-MS/MS analysis; assay type: ADME, organism-based; conditions: in vivo
Summary of the method: (§1)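 Male CD1 mice, three per group, dosed by tail-vein injection (1 mg/kg) or oral gavage (5 mg/kg). Saphenous blood was drawn at 0.25–24 h and plasma analysed by LC–MS/MS.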

[3] = Unbound clearance in CD-1 mouse at 1 mg/kg, iv measured upto 24 hrs by LC-MS/MS analysis; assay type: ADME, organism-based; conditions: in vivo; summary of the method: as §1
[4] = target: CDK9/cyclin T1 (Homo sapiens, UniProt P50750); test: Inhibition of CDK9/cyclin T1 (unknown origin) using 5-FAM-labeled peptide as substrate in presence of ATP by mobility shift assay; assay type: protein-complex assay
Summary of the method: (§2)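 Conditions by kinase: CDK2/cyclin E1 0.5 nM with 100 μM ATP; CDK9/cyclin T1 8 nM with 30 μM ATP; CDK12/cyclin K 50 nM with 30 μM ATP.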

[5] = target: Cyclin-dependent kinase 7/ cyclin H (Homo sapiens, UniProt P50613); test: Binding affinity to full length CDK7 (1 to 346 residues) /N-terminal TEV cleavable 6His tagged full length cyclinH (1 to 323 residues) (unknown origin) expressed in baculovirus infected Sf9 cells by Surface plasmon resonance assay
Summary of the method: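 SPR on CDK7/cyclin H dimer, amine-coupled to a CM5 chip at 200–400 RU, with reference flow cells subtracted. Titration was 9-step 2-fold from 20 nM in HEPES pH 7.5, 150 mM NaCl, 0.05% P20, with 70 s contact and 300 s dissociation. Slow off-rate binders were rerun 4-step 3-fold from 10 nM with 1800 s dissociation.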

[6] = test system: HCC70; test: Antiproliferative activity against human HCC70 cells incubated for 72 hrs by Celltiter-glo assay; assay type: functional, cell-based; conditions: HCC70, 72 h
Summary of the method: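 HCC70 cells in log growth plated the day before, then incubated with compound for 72 h at ten concentrations from 4 to 0.000126 μM, duplicates per dose. Read-out was CellTiter-Glo 2.0 viability. Inhibition was calculated against the averaged DMSO signal on the same plate.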

[7] = target: CDK12/Cyclin K (Homo sapiens, UniProt Q9NYV4); test: Inhibition of CDK12/cyclin K (unknown origin) using 5-FAM-labeled peptide as substrate in presence of ATP by mobility shift assay; assay type: protein-complex assay; summary of the method: as §2
[8] = Metabolic stability in mouse liver microsomes assessed as intrinsic clearance; assay type: ADME, Microsome; conditions: read-out: CLH
[9] = Lipophilicity, log D of compound; assay type: physicochemical; conditions: octanol/water
[10] = target: Cyclin-dependent kinase 2/cyclin E1 (Homo sapiens, UniProt P24941); test: Inhibition of CDK2/cyclin E1 (unknown origin) using 5-FAM-labeled peptide as substrate in presence of ATP by mobility shift assay; assay type: protein-complex assay; summary of the method: as §2
[11] = test system: HCC70; test: Antitumour activity against human HCC70 cells xenografted in po dosed BALB/c mouse assessed as tumour growth inhibition administered twice daily for 21 days measured after 7 days post treatment by vernier caliper method; assay type: functional, organism-based; conditions: dose 2.5-4 mg/kg, time 28.0 day
Summary of the method: (§3)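 Female Balb/c nude mice, 6–8 weeks old, implanted subcutaneously with HCC70 cells. At 150–200 mm3 tumours, mice were randomized, 10 per arm. Dosing was by oral gavage for 21 days, then a 7-day observation period: 2 mg/kg QD, or 2.5 or 4 mg/kg BID. Tumour volume was measured by caliper and body weight recorded twice weekly. TGI was calculated from tumour volumes.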

[12] = test system: HCC70; test: Antitumour activity against human HCC70 cells xenografted in BALB/c mouse assessed as tumour growth inhibition at 4 mg/kg, po bid for 21 days measured after 7 days post treatment by vernier caliper method; assay type: functional, organism-based; conditions: time 28.0 day; summary of the method: as §3

CDK9/cyclin T1, sequence (O60563 whole entry): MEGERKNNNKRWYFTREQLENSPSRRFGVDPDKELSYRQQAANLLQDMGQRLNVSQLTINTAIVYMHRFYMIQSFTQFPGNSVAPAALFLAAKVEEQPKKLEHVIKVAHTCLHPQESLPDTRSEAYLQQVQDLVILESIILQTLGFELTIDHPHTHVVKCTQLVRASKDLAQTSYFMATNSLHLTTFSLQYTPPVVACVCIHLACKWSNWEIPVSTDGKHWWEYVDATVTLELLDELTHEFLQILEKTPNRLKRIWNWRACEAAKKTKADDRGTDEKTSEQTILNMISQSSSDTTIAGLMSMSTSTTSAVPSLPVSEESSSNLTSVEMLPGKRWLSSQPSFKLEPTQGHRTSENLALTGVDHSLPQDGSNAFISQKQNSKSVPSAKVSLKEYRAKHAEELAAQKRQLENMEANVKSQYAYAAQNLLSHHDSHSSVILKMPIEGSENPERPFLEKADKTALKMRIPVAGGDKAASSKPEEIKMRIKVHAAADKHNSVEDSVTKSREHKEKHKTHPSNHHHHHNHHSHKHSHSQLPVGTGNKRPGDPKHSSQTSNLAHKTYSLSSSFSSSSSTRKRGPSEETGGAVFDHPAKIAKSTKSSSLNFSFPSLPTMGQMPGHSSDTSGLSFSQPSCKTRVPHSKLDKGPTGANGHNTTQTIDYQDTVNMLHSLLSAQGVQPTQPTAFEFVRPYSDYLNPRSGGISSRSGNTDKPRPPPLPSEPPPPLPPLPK
CDK9/cyclin T1, sequence (P50750 whole entry): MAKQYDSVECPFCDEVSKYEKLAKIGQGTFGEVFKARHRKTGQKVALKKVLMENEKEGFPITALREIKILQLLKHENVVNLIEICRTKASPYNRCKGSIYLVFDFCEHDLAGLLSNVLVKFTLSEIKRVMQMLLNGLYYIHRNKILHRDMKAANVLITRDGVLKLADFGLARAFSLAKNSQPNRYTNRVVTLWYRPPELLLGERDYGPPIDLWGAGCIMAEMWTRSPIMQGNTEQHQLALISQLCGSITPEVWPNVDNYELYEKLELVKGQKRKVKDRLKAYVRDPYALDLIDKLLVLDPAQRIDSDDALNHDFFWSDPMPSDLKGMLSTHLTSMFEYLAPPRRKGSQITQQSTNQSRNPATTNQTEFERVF
CDK12/Cyclin K, sequence (O75909 whole entry): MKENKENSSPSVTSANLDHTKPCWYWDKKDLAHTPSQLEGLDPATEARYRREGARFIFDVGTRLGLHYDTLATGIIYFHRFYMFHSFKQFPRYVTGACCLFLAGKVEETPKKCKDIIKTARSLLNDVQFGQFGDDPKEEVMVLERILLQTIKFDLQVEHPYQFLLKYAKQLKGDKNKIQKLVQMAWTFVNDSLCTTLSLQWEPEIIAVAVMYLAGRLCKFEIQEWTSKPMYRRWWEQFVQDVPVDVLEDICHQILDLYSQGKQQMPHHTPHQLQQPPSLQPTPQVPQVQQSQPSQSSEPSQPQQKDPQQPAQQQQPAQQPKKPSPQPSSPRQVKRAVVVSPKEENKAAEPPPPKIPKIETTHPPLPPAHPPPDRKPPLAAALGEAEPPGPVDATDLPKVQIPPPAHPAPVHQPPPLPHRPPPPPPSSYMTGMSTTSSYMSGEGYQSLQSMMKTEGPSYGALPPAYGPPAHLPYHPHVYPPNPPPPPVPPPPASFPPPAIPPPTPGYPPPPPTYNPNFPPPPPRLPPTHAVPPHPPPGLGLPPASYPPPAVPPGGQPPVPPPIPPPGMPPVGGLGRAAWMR
CDK12/Cyclin K, sequence (Q9NYV4 whole entry): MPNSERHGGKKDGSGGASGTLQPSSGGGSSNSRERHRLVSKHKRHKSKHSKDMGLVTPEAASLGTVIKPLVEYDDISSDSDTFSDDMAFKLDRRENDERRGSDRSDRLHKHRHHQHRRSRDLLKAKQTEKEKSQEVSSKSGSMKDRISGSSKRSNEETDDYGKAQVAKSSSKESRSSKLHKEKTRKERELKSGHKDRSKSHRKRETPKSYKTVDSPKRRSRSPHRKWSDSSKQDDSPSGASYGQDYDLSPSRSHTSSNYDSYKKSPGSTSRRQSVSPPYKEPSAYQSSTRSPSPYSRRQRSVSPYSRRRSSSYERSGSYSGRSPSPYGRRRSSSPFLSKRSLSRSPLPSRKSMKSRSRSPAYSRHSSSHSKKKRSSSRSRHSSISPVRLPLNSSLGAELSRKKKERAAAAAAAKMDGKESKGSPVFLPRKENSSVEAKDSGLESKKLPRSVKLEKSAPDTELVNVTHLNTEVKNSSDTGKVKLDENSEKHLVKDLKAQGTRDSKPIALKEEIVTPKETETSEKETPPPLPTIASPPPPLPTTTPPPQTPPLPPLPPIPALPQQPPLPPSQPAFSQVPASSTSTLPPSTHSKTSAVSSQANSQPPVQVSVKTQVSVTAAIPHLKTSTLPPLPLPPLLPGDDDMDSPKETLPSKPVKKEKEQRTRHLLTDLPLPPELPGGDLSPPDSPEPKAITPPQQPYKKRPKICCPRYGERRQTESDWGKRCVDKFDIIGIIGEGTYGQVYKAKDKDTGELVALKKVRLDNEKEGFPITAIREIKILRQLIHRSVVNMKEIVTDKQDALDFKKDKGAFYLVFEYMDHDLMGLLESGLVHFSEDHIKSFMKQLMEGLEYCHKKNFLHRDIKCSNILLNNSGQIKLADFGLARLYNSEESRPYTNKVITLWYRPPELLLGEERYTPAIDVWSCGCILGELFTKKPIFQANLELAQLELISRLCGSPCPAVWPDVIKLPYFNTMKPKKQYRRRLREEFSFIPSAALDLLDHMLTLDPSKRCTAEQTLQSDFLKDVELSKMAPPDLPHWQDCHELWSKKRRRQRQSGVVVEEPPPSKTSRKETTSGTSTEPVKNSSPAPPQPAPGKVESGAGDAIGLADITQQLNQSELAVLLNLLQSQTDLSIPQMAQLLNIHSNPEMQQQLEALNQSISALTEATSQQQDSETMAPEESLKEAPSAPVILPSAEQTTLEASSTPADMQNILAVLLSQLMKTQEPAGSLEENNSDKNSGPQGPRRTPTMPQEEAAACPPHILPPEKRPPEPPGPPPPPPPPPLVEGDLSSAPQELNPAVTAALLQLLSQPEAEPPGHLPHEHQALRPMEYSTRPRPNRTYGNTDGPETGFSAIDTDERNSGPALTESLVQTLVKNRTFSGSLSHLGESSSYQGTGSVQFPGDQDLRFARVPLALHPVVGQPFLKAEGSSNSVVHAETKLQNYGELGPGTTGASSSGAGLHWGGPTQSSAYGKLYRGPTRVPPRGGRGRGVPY
Cyclin-dependent kinase 7/ cyclin H, sequence (P51946 whole entry, the tested form may be a part): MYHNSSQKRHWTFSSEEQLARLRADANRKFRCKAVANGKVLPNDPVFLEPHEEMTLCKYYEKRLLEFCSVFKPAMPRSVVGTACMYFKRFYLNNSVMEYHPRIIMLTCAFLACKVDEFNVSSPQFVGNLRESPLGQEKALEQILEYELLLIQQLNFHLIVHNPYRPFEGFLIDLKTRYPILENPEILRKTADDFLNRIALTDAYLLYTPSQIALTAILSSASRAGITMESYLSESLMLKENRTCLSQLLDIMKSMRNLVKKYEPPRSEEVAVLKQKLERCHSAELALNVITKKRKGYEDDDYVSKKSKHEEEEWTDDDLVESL
Cyclin-dependent kinase 7/ cyclin H, sequence (P50613 whole entry, the tested form may be a part): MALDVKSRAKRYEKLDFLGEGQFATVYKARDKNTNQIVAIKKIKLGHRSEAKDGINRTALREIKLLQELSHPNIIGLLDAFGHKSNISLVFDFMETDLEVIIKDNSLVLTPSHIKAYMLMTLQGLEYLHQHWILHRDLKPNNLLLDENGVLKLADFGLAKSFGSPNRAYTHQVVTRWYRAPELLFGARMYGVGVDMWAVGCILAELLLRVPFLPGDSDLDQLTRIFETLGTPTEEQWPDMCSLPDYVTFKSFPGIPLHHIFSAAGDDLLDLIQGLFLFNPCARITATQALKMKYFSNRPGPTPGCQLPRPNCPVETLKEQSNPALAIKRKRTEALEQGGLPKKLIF

SMILES: CS(=O)(=O)c1cccc2c(-c3nc(N[C@H]4CCCNC4)ncc3C(F)(F)F)c[nH]c12
- Papp A→B [1]: 3.28 ×10⁻⁶ cm/s
- bioavailability [2]: 49%
- CL free [3]: 309 mL/min/kg
- IC50 [4]: 32 nM
- Kd [5]: 0.07 nM
- EC50 [6]: 14 nM
- IC50 [7]: 15 nM
- CLint scaled [8]: < 38 mL/min/kg
- logD [9]: 1.33
- IC50 [10]: 78 nM

SMILES: Clc1cnc(N[C@H]2CCCNC2)nc1-c1c[nH]c2ccccc12
- Papp A→B [1]: 5.26 ×10⁻⁶ cm/s
- bioavailability [2]: 39%
- CL free [3]: 457 mL/min/kg
- IC50 [4]: 23 nM
- Kd [5]: 0.33 nM
- EC50 [6]: 40 nM
- IC50 [7]: 29 nM
- CLint scaled [8]: 109 mL/min/kg
- logD [9]: 1.78
- IC50 [10]: 102 nM

SMILES: FC(F)(F)c1cnc(N[C@H]2CCCNC2)nc1-c1c[nH]c2ccccc12
- Papp A→B [1]: 11.1 ×10⁻⁶ cm/s
- bioavailability [2]: 100%
- CL free [3]: 568 mL/min/kg
- IC50 [4]: 21 nM
- Kd [5]: 0.15 nM
- EC50 [6]: 11 nM
- IC50 [7]: 24 nM
- CLint scaled [8]: 127 mL/min/kg
- logD [9]: 2.02
- IC50 [10]: 42 nM

SMILES: CCc1cnc(N[C@H]2CCCNC2)nc1-c1c[nH]c2c(S(C)(=O)=O)c(C#N)ccc12
- Papp A→B [1]: 1.12 ×10⁻⁶ cm/s
- CL free [3]: 394 mL/min/kg
- IC50 [4]: 907 nM
- Kd [5]: 0.15 nM
- EC50 [6]: 287 nM
- IC50 [7]: 215 nM
- CLint scaled [8]: 89 mL/min/kg
- logD [9]: 0.49
- IC50 [10]: 1640 nM

SMILES: CS(=O)(=O)c1ccc2c(-c3nc(N[C@H]4CCCNC4)ncc3C(F)(F)F)c[nH]c2c1
- Papp A→B [1]: 0.86 ×10⁻⁶ cm/s
- CL free [3]: 729 mL/min/kg
- IC50 [4]: 133 nM
- Kd [5]: 0.1 nM
- EC50 [6]: 89 nM
- IC50 [7]: 69 nM
- CLint scaled [8]: < 38 mL/min/kg
- logD [9]: 1.31
- IC50 [10]: 299 nM

SMILES: Cc1noc(C)c1-c1ccc2c(-c3nc(N[C@H]4CCCNC4)ncc3C(F)(F)F)c[nH]c2c1
- Papp A→B [1]: 1.63 ×10⁻⁶ cm/s
- bioavailability [2]: 16%
- CL free [3]: 514 mL/min/kg
- IC50 [4]: 138 nM
- Kd [5]: 0.1 nM
- IC50 [7]: 112 nM
- CLint scaled [8]: 150 mL/min/kg
- logD [9]: 2.71
- IC50 [10]: 460 nM

SMILES: CCc1cnc(N[C@H]2CCCNC2)nc1-c1c[nH]c2ccccc12
- Papp A→B [1]: 0.49 ×10⁻⁶ cm/s
- bioavailability [2]: 2%
- CL free [3]: 473 mL/min/kg
- IC50 [4]: 430 nM
- Kd [5]: 0.4 nM
- EC50 [6]: 230 nM
- IC50 [7]: 135 nM
- CLint scaled [8]: 107 mL/min/kg
- logD [9]: 1.29
- IC50 [10]: 923 nM

SMILES: CC1(C)CNC[C@@H](Nc2ncc(C(F)(F)F)c(-c3c[nH]c4c(P(C)(C)=O)c(C#N)ccc34)n2)C1
- Papp A→B [1]: 3.32 ×10⁻⁶ cm/s
- bioavailability [2]: 28%
- CL free [3]: 597 mL/min/kg
- IC50 [4]: 572 nM
- Kd [5]: 0.06 nM
- EC50 [6]: 1 nM
- IC50 [7]: 156 nM
- CLint scaled [8]: 164 mL/min/kg
- logD [9]: 2.7
- IC50 [10]: 771 nM

SMILES: N#Cc1ccc2c(-c3nc(N[C@H]4CCCNC4)ncc3C(F)(F)F)c[nH]c2c1
- Papp A→B [1]: 4.63 ×10⁻⁶ cm/s
- bioavailability [2]: 43%
- CL free [3]: 656 mL/min/kg
- IC50 [4]: 86 nM
- Kd [5]: 0.09 nM
- EC50 [6]: 36 nM
- IC50 [7]: 60 nM
- CLint scaled [8]: 62 mL/min/kg
- logD [9]: 2.28
- IC50 [10]: 347 nM

SMILES: CS(=O)(=O)c1c(C#N)ccc2c(-c3nc(N[C@H]4CCCNC4)ncc3C(F)(F)F)c[nH]c12
- Papp A→B [1]: 1.86 ×10⁻⁶ cm/s
- bioavailability [2]: 5%
- CL free [3]: 368 mL/min/kg
- IC50 [4]: 60 nM
- Kd [5]: 0.08 nM
- EC50 [6]: 15 nM
- IC50 [7]: 33 nM
- CLint scaled [8]: < 38 mL/min/kg
- logD [9]: 1.05
- IC50 [10]: 284 nM

SMILES: CP(C)(=O)c1cccc2c(-c3nc(N[C@H]4CCCNC4)ncc3C(F)(F)F)c[nH]c12
- Papp A→B [1]: 1.02 ×10⁻⁶ cm/s
- bioavailability [2]: 3%
- CL free [3]: 73 mL/min/kg
- IC50 [4]: 286 nM
- Kd [5]: 0.08 nM
- EC50 [6]: 0.2 nM
- IC50 [7]: 102 nM
- CLint scaled [8]: < 38 mL/min/kg
- logD [9]: 0.78
- IC50 [10]: 414 nM

SMILES: CC1(C)CC[C@H](Nc2ncc(C(F)(F)F)c(-c3c[nH]c4ccccc34)n2)CN1
- IC50 [4]: 71 nM
- Kd [5]: 0.34 nM
- IC50 [7]: 95 nM
- CLint scaled [8]: 116 mL/min/kg
- logD [9]: 2.48
- IC50 [10]: 128 nM

SMILES: Cc1noc(C)c1-c1ccc2c(-c3nc(N[C@H]4CCCNC4)ncc3C(F)(F)F)c[nH]c2n1.Cl
- Papp A→B [1]: 4.62 ×10⁻⁶ cm/s
- bioavailability [2]: 36%
- CL free [3]: 712 mL/min/kg
- IC50 [4]: 90 nM
- Kd [5]: 0.03 nM
- EC50 [6]: 9 nM
- IC50 [7]: 75 nM
- CLint scaled [8]: < 38 mL/min/kg
- logD [9]: 2.6
- Activity [11]: Dose-Dependent Effect
- Activity [12]: Active
- IC50 [10]: 189 nM

SMILES: CC1(C)CNC[C@@H](Nc2ncc(C(F)(F)F)c(-c3c[nH]c4ccccc34)n2)C1
- bioavailability [2]: 40%
- CL free [3]: 1477 mL/min/kg
- IC50 [4]: 41 nM
- Kd [5]: 0.21 nM
- IC50 [7]: 36 nM
- CLint scaled [8]: 120 mL/min/kg
- logD [9]: 3.07
- IC50 [10]: 52 nM
